From ChEMBL document CHEMBL3588747, “Virtual High-Throughput Screening To Identify Novel Activin Antagonists” (J Med Chem, 2015) come the findings set out here.

Active and inactive are the calls of the source. The calls are words filed in the database; no cut-off is given here. Some results are limits rather than exact numbers.

One may read the inhibition as the change of the read-out against control, counted positive when it falls. As a reminder, the IC50 is the concentration at which inhibition is half-maximal. The term inhibition in vivo denotes the relative decrease from the control value, in per cent. A lower inhibition in vivo goes with little suppression.

The nature of series [1]: Cytotoxicity against mouse LbetaT2 cells assessed as reduction in cell viability at 100 uM after 24 hrs by MTT assay. Format: functional. The gist of the method: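 LβT2 gonadotrope cells seeded 5 × 10^4/well, grown 24 h in DMEM-F12 with 5% FBS and […] D-glucose, then exposed to compound at 10 or 100 µM in growth medium for 24 h. MTT added for a further 2–3 h; absorbance at 490 nm as viability.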
A general note: Tetrazolium dyes change colour on reduction, which living cells bring about.

Series [2] relates to HepG2. Nature of the series: […] in human HepG2 cells assessed as cell viability after 96 hrs by MTT assay. The settings on record: HepG2, 96 h. Format: functional, cell-based. The gist of the method: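 HepG2 cells (5 × 10^4/well) treated with 1 nM activin A alone (DMSO solvent control) or with compound 1.6–200 µM or Fst288 0.5–8 nM, 96 h at 37 °C in DMEM with 0.2% FBS, pyruvate, glutamine. MTT added 0.5–1 h for viability as reversal of activin-induced apoptosis; IC50 from sigmoidal variable-slope fit; means ± SD.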

In series [3] the target is T1, Inhibin beta A chain (Mus musculus, UniProt Q04998).
T1 sequence (Q04998 whole entry): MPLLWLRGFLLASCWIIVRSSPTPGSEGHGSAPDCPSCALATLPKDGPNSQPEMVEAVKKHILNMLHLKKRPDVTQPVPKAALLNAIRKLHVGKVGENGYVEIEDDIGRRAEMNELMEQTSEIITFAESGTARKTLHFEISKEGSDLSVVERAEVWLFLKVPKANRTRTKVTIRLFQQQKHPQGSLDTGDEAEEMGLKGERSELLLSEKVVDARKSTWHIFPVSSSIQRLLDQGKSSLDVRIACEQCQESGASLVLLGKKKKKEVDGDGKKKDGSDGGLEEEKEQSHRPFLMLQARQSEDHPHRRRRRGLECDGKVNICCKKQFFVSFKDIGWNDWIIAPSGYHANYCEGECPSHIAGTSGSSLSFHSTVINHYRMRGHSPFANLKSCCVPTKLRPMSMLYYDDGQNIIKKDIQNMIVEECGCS
In words: Antagonist activity at activin A in mouse LbetaT2 cells transfected with -338 promoter region of FSHbeta gene conjugated to luciferase reporter assessed as inhibition of FSHbeta promoter activation by luciferase assay. The format is cell-based. In short, it runs like this:
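−338FSHβ-Luc stably transfected LβT2 cells, 5 × 10^4 cells/well, plated 24 h, then given activin A (0.2 nM) with compound at 0.4–100 µM (in DMSO) or Fst288 0.05–4 nM as control, 6 h at 37 °C in serum-free, phenol red-free DMEM-F12. Cells lysed, luciferase activity read; IC50 from sigmoidal variable-slope fit; means ± SD.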

Series [4] can be described thus: Solubility of the compound in cell growth medium up to 200 uM after 24 hrs by upright light microscopy. Format: physicochemical. In short, it runs like this: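 Compound from 50 mM DMSO stock diluted to 200 µM final in DMEM-F12 with 5% FBS, 1% penicillin/streptomycin, […] D-glucose, held 24 h; precipitate checked visually under upright light microscope.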
The target of series [5] is T2, Inhibin beta A chain (Mus musculus) (UniProt Q04998).
T2 sequence (whole entry): T1 sequence (Q04998 whole entry)
In words: Inhibition of activin A stimulated 4 day old CD1 mouse ovarian cell proliferation at 200 uM for 4 days by BrdU assay. In short, it runs like this: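 Ovaries from 4-day-old CD1 mice cultured on membrane inserts in DMEM/F12 with 0.03% BSA with 1 nM activin A plus compound at 200 µM (DMSO control; Fst288 4 nM or inhibin A 8 nM references) for 4 days, then 10 µM BrdU for 24 h. Genomic DNA (150 ng) denatured, dot-blotted, probed with anti-BrdU, ECL, densitometry; three independent experiments; ANOVA/Tukey.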
For orientation: Incorporation of labelled thymidine or its analogues reports DNA synthesis.

For series [6], the target named is Growth/differentiation factor 8 (Homo sapiens) (UniProt O14793). In words: Inhibition of interaction of myostatin (unknown origin)/ActRIIA-ECD complex with ALK4-ECD-Fc at 25 uM after 120 secs by competitive binding/ Blitz binding assay. The gist of the method: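 Blitz biolayer assay: ALK4-ECD-Fc (50 ng/mL) captured on protein A biosensor 120 s, exposed to myostatin/ActRIIA-ECD premixed 1:2 molar at 1.6 µM final in PBS with solvent or compound at 25 µM; 120 s association, 120 s dissociation; real-time wavelength shift.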

In series [7] the target is T3, Growth/differentiation factor 8 (Mus musculus, UniProt O08689).
T3 sequence (O08689 whole entry): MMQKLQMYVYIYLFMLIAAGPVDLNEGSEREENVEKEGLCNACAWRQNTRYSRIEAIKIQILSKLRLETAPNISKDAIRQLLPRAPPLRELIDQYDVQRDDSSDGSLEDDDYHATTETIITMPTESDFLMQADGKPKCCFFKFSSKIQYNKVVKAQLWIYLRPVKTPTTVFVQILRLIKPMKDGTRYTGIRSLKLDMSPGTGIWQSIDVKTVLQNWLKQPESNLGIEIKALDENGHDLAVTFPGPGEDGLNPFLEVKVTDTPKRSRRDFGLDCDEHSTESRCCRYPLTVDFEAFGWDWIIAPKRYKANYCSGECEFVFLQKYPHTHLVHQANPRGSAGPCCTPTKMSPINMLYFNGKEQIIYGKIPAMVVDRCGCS
In words: Antagonist activity at myostatin in mouse LbetaT2 cells transfected with -338 promoter region of FSHbeta gene conjugated to luciferase reporter assessed as inhibition of FSHbeta promoter activation by luciferase assay. The format is cell-based. The gist of the method: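 Stable −338FSHβ-Luc LβT2 cells were plated at 5 × 10^4/well. They were stimulated with myostatin (0.2 nM) plus DMSO solvent control, or with compound at 0.8–100 µM, for 6 h at 37 °C in serum-free, phenol red-free DMEM-F12. Cells were lysed for luciferase readout. Runs were in triplicate across three experiments, and IC50 came from a sigmoidal variable-slope fit, reported as mean ± SD.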
(In general: A reporter such as luciferase makes a cellular process visible.)

In series [8] the test system is Mus musculus. Nature of the series: Inhibition of activin - stimulated serum FSH level in ovariectomized CD1 mouse at 15 mg/kg, sc by ELISA (reference value: 100%). The format is functional, organism-based. The gist of the method:
(§1)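 Ovariectomized 12-week-old CD1 mice dosed subcutaneously twice daily for 2 days (4 doses); vehicle TBS or DMSO; Fst288 200 µg/kg for 3 doses as reference. Serum then collected, stored −20 °C, FSH measured by ELISA (sensitivity 0.35 mIU/mL, read 450 nm); vehicle mean set to 100%. 5–7 mice per group, 10 controls; one-way ANOVA with Tukey.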

Series [9] has as its system Mus musculus. In words: Inhibition of activin - stimulated serum FSH level in ovariectomized CD1 mouse at 60 mg/kg, sc by ELISA (reference value: 100%). The format is functional. In short, it runs like this:
as §1

For series [10], the system named is Mus musculus. In words: Inhibition of activin - stimulated serum FSH level in ovariectomized CD1 mouse at 30 mg/kg, sc by ELISA (reference value: 100%). The format is functional. The gist of the method: as §1
The subject of series [11] is Mus musculus. Nature of the series: Toxicity in ovariectomized CD1 mouse assessed as change in behavior at 60 mg/kg, sc twice daily for 2 days. The format is organism-based. The note with it: in vivo, 48 h. In short, it runs like this:
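Ovariectomized 12-week-old CD1 mice given subcutaneous compound twice daily for 2 days (4 doses); behaviour observed after injection.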

The target in series [12] is T4, Inhibin beta A chain (Homo sapiens) (UniProt P08476).
T4 sequence (whole entry): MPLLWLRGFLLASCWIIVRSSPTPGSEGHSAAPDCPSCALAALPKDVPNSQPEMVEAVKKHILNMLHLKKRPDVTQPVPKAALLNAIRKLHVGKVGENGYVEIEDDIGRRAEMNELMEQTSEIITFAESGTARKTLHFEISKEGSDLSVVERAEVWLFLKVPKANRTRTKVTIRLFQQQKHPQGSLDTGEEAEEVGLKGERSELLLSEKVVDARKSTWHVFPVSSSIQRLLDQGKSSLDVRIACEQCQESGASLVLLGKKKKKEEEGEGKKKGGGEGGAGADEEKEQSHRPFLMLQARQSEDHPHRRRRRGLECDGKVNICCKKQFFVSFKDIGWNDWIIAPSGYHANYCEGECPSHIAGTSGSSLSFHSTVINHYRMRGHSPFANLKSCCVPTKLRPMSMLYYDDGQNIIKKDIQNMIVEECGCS
In words: Inhibition of interaction of activin A (unknown origin) with ActRIIA-ECD complex at 25 uM after 120 secs by competitive binding/ Blitz binding assay. In short, it runs like this:
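Protein A biosensor (Blitz, dip-and-read) loaded with ActRIIA-ECD-Fc; activin A at 1.6 µM final, with solvent or compound at 25 µM, 120 s association and 120 s dissociation in PBS; real-time wavelength shift recorded.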

The target of series [13] is T4, Inhibin beta A chain (Homo sapiens). In words: Inhibition of interaction of activin A (unknown origin)/ActRIIA-ECD complex with ALK4-ECD-Fc after 120 secs by competitive binding/ Blitz binding assay. In short, it runs like this:
(§2)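 ALK4-ECD-Fc (50 ng/mL) captured on a protein A biosensor for 120 s, then dipped into activin A/ActRIIA-ECD premixed 1:2 molar, 1.6 µM final in PBS, with solvent or compound at 0.4, 1.6, 6.25 or 25 µM; 120 s association, 120 s dissociation in PBS; wavelength shift monitored by Blitz.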

For series [14] the target is unchanged. In words: Inhibition of interaction of activin A (unknown origin)/ActRIIA-ECD complex with ALK4-ECD-Fc at 25 uM after 120 secs by competitive binding/ Blitz binding assay. In short, it runs like this: as §2
Series [15] deals with Mus musculus. In words: Toxicity in ovariectomized CD1 mouse assessed as liver and kidney histopathology at 60 mg/kg, sc twice daily for 2 days. The format is organism-based. The settings on record: in vivo, 48 h. In short, it runs like this:
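Ovariectomized CD1 mice given vehicle or 60 mg/kg subcutaneously, 4 doses over 2 days; kidney and liver fixed in Modified Davidson's fixative 5 days at 4 °C, paraffin-embedded, H&E stained for histopathology.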

For the compound `Cn1cc(CN2C[C@H](OCc3cccnc3)CN(Cc3ccc(C#CC(C)(C)O)cc3)CC2=O)cn1`, the inhibition at 100 µM in series [1] is less than 20%. The IC50 worked out at 43.9 µM in series [2] and 4.25 µM in series [3]. Besides, the solubility entry in [4] is “soluble”.
Taken in the same sequence, the figures for `COc1ccc(OC[C@@H](O)CN2CCC(O)CC2)c(CNCCc2cccnc2)c1` were less than 20%, 47.3 µM, 4.18 µM and “soluble”.
With `CC(C)(O)C#Cc1ccc(CN2CCC[C@@H](CCC(=O)N3CCOCC3)C2)s1`, in series [1], the inhibition at 100 µM was less than 20%. Further, the IC50 in series [2] was determined as 23.2 µM; in series [3] it was 4.42 µM. For the same compound, the inhibition result in series [5] is “Active”. Also, the solubility entry in series [4] is “soluble”.
Regarding `O=C(NCc1ccccc1)c1nn(CCO)c2c1CN(C1CCCC1)CC2`, the inhibition at 100 µM in series [1] was less than 20%. In series [3], the IC50 is more than 100 µM. The solubility result in [4] is listed as “soluble”.
In the case of `CCn1c(-c2cccnc2)nc2cc(NC(=O)COC)cc(C(=O)NCc3ccccc3)c21`, the outcome in series [6], in [8] and in series [12] was inactive. Moreover, the values for the IC50 in [7], in [2] and in series [3] were 47.9 µM, 12.1 µM and 3.67 µM, respectively. This compound also had an inhibition in vivo at 60 mg/kg in [9] of 70%. Moreover, the inhibition at 100 µM in series [1] is less than 20%. Besides, the inhibition in vivo at 30 mg/kg in [10] came to 70%. For the same compound, the Activity result in [11] and in series [15] was “Non-toxic” in each case. The inhibition result in [5] is “Active”. Moreover, the inhibition result in series [13] was “Dose-dependent effect”. Besides, in series [14], the outcome was Active. The solubility entry in series [4] is listed as “soluble”.
On to `O=C1CC[C@](CCC(=O)N2CCC([C@@H](O)c3cccnc3)CC2)(Cc2cccc3ccccc23)N1`, for which the inhibition at 100 µM in series [1] is less than 20%. Further, the IC50 in series [2] was more than 200 µM; in [3], 23.6 µM. The solubility entry in [4] is recorded as “soluble”.
Take `COc1cccc(CO[C@H]2CN(CCc3ccccc3)C(=O)CN(C(=O)[C@@H]3CNC(=O)C3)C2)c1`: the inhibition at 100 µM in [1] is less than 20%. In addition, in [3], the IC50 was more than 100 µM. For the same compound, in [4], the solubility entry is given as “soluble”.
Take `O=C(NCc1cccc(F)c1)[C@@H]1CCC(=O)N(CCCN2CCCC2=O)C1`: in [1], the inhibition at 100 µM was less than 20%. The IC50 in [3] was more than 100 µM. Moreover, the solubility entry in series [4] is given as “soluble”.
Regarding `Cc1n[nH]c(O)c1C(c1ccc(-c2ccccc2C(=O)O)o1)c1c(C)n[nH]c1O`, the inhibition at 100 µM in series [1] was less than 20%. Further, the half-inhibitory concentration (IC50) in series [3] is more than 100 µM. The solubility result in series [4] is reported as “soluble”.
For the compound `CCCn1ncc(CN2CCN(CCCc3ccccc3)[C@@H](CCO)C2)c1C`, in series [1], the inhibition at 100 µM was less than 20%. Moreover, in [3], the IC50 was more than 100 µM. Also, in [4], the solubility entry is listed as “soluble”.
With `O=C(N[C@H](Cc1ccc2c(c1)OCO2)C(=O)N[C@@H](Cc1c[nH]c2ccccc12)C(=O)O)c1ccccc1`, in series [1], the inhibition at 100 µM is less than 20%. For the same compound, the IC50 in series [3] was more than 100 µM. In [4], the solubility result was “soluble”.
